# From publication PMC3406685 (The Journal of Biological Chemistry, 2012)
# “Also recorded” adds a separate entry of the source.
# Assays:
# α1β1 = conditions: cited from earlier work; for preference of α1β1 and α10β1 among collagens, in words: ref [28], [29]
# Rugli cells (α1β1) = assay: Real-time Rugli cell adhesion; type: cell-based, rat; conditions: xCELLigence
# α2β1 = conditions: cited from earlier work; for affinity for α2β1, in words: ref [37], [38]; for affinity for the α2 I domain, in words: ref [39], [46]
# PC12 cells (α1β1) = assay: Real-time PC12 cell adhesion using xCELLigence; type: cell-based, rat; conditions: for PC12 cell adhesion in presence of EDTA: 2 mM EDTA; for PC12 cell adhesion in presence of EDTA / PC12 cell adhesion (cell index), in words: 2 h; for PC12 cell adhesion relative to II-27: Mg^2+, % of the level attained with II-27, four independent experiments; for PC12 cell adhesion (cell index), in words: […] 10^4 cells/well, 2 mM Mg^2+
# [1] = system: recombinant human α2 I domain; assay: SPBA, wild-type α2 I domain to coated peptides; type: binding; conditions: 0.1 μg protein/well, four independent experiments
# [2] = system: parental C2C12 cells lacking collagen-binding integrins; assay: Adhesion of parental C2C12 cells; type: cell-based, mouse; conditions: real-time adhesion, GPP10 control
# [3] = system: C2C12-α2^+ cells (human α2β1); assay: Real-time adhesion of C2C12-α2^+ cells; type: cell-based, mouse cells expressing human α2β1; conditions: xCELLigence; 25,000 cells/well, 2 h; GPP10 control
# [4] = system: C2C12-α11^+ cells (human α11β1); assay: Real-time adhesion of C2C12-α11^+ cells; type: cell-based, mouse cells expressing human α11β1; conditions: xCELLigence; 25,000 cells/well, 2 h; GPP10 control
# [5] = system: recombinant human α1 I domain; assay: Solid-phase binding assay; conditions: conclusion from all data together
# [6] = system: α1β1-expressing Rugli cells; conditions: ref [54]; cited from earlier work
# [7] = system: constitutively active E317W α1 I domain; assay: SPBA, constitutively active E317W α1 I domain to coated peptides; type: binding; conditions: 0.1 μg protein/well, four independent experiments
# [8] = system: constitutively active E318W α2 I domain; assay: SPBA, constitutively active E318W α2 I domain to coated peptides; type: binding; conditions: 0.1 μg protein/well, four independent experiments
# Outline: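 GST-tagged I domain (0.1 μg/well) added to triple-helical peptides coated at 10 μg/ml (1 h, 22 °C), blocked 1 h with TBS/50 mg/ml BSA. Binding 1 h at room temperature in TBS/1 mg/ml BSA with 2 mM MgCl₂ or EDTA. Detected with HRP anti-GST (1:10,000, 1 h) and TMB colour. Mean ± S.E. of four independent experiments, each in triplicate.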
compound,measurement,setting,value
GFPGEN,"α1β1 selectivity / α1 I domain affinity, in words","α1β1; expressed within Streptococcus pyogenes collagen-like molecules, ref [40]",selective ligand for α1β1; also recorded: higher affinity for the α1 I domain compared with GFPGER
"CCCCCCCCCCCCCC(=O)O[C@@H]1[C@@H](C)[C@@]2(O)[C@@H](C=C(CO)C[C@]3(O)C(=O)C(C)=C[C@@H]23)[C@@H]2C(C)(C)[C@]12OC(C)=O [PMA, phorbol 12-myristate 13-acetate, reference compound]",Effect of PMA treatment on Rugli cell adhesion,"Rugli cells (α1β1); 1 μM PMA, 30 min",increased both the rate of onset of adhesion and the peak cell index
GLSGER,"affinity for α2β1, in words",α2β1,"intermediate or low affinity, which increased upon cell activation"
GKOGDQGVOGEAGAO [II-27-C],PC12 cell adhesion in presence of EDTA,PC12 cells (α1β1); xCELLigence,no adhesion was observed in the presence of EDTA
same,PC12 cell adhesion relative to II-27,PC12 cells (α1β1); xCELLigence,~40%
same,"PC12 cell adhesion (cell index), in words",PC12 cells (α1β1); xCELLigence,no greater than to GVOGEA
same,"adhesion of wild-type α2 I domain, in words",[1],did not bind
same,"parental C2C12 cell adhesion, in words",[2],None of these cells showed any specific binding
same,"C2C12-α2^+ cell adhesion, in words",[3],None of these cells showed any specific binding
same,"C2C12-α11^+ cell adhesion, in words",[4],None of these cells showed any specific binding
GDQGVOGEAGAO [II-27-B],PC12 cell adhesion in presence of EDTA,PC12 cells (α1β1); xCELLigence,no adhesion was observed in the presence of EDTA
same,PC12 cell adhesion relative to II-27,PC12 cells (α1β1); xCELLigence,~40%
same,"adhesion of wild-type α2 I domain, in words",[1],did not bind
same,"parental C2C12 cell adhesion, in words",[2],None of these cells showed any specific binding
same,"C2C12-α2^+ cell adhesion, in words",[3],None of these cells showed any specific binding
same,"C2C12-α11^+ cell adhesion, in words",[4],None of these cells showed any specific binding
GLOGER,"affinity for the α1 I domain versus α2 I domain, in words","α1β1; ref [37], [38]",relatively higher affinity for the α1 I domain than for the α2 I domain
GSOGEN,"overall α1β1 recognition / selectivity, in words",[5],displays little activity
GASGER,"affinity for α2β1, in words",α2β1,"intermediate or low affinity, which increased upon cell activation"
collagen VI: collagen type VI,"preference of α1β1 and α10β1 among collagens, in words",α1β1,preferentially bind collagen types IV and VI over fibrillar collagens
collagen IV: monomeric pepsin-digested human collagen IV (C-5533) [reference compound],"preference of α1β1 and α10β1 among collagens, in words",α1β1,preferentially bind collagen types IV and VI over fibrillar collagens
same,"affinity of α1β1 for collagen IV, in words",α1β1; ref [30],high affinity
GFPGER,"PC12 cell adhesion (cell index), in words",PC12 cells (α1β1); xCELLigence,weak binding (lower compared with GFOGER)
same,"affinity for the α2 I domain, in words",α2β1,high or moderate affinity motifs for the α2 I domain
same,"ligand quality for α1β1-expressing Rugli cells, in words",[6],poor ligand for α1β1-expressing Rugli cells
GROGER,"PC12 cell adhesion (cell index), in words",PC12 cells (α1β1); xCELLigence,only slight activity
same,"affinity for the α2 I domain, in words",α2β1,high or moderate affinity motifs for the α2 I domain
GLKGEN,"PC12 cell adhesion (cell index), in words",PC12 cells (α1β1); xCELLigence,only slight activity
GQRGER,"affinity for α2β1, in words",α2β1,"intermediate or low affinity, which increased upon cell activation"
GPOGPOGEGGKOGDQGVOGEAGAOGV [II-27],"overall α1β1 recognition / selectivity, in words",[5],new α1β1-binding activity
same,Increase of PC12 cell binding upon substitution of Mg^2+ with Mn^2+,"PC12 cells (α1β1); real-time binding assay, Mn^2+ vs Mg^2+ (data not shown)",65%
same,"PC12 cell adhesion, comparison of selected peptides (Fig. 7)","PC12 cells (α1β1); xCELLigence, 25,000 cells/well, mean cell index after 2 h, three experiments",bound most strongly to III-7 and then to II-27 and II-28
same,"adhesion of wild-type α2 I domain, in words",[1],did not bind
same,"parental C2C12 cell adhesion, in words",[2],None of these cells showed any specific binding
same,"adhesion of active E317W α1 I domain, in words",[7],E317W but not E318W bound strongly
same,"adhesion of active E318W α2 I domain, in words",[8],E317W but not E318W bound strongly
same,"Rugli cell adhesion without activation, in words",Rugli cells (α1β1); control Rugli cells,moderate ligand for α1β1
same,"C2C12-α2^+ cell adhesion, in words",[3],None of these cells showed any specific binding; also recorded: did not bind
same,"C2C12-α11^+ cell adhesion, in words",[4],None of these cells showed any specific binding; also recorded: did not bind
GLOGEA,"affinity for the α2 I domain, in words",α2β1,high or moderate affinity motifs for the α2 I domain
GMOGER,"PC12 cell adhesion (cell index), in words",PC12 cells (α1β1); xCELLigence,Moderate binding
same,"affinity for the α2 I domain, in words",α2β1,high or moderate affinity motifs for the α2 I domain
GAOGER,"PC12 cell adhesion (cell index), in words",PC12 cells (α1β1); xCELLigence,Moderate binding
